Source: ChEMBL document CHEMBL1127388, “Synthesis and structure-activity relationships in a series of antiinflammatory corticosteroid analogues, halomethyl androstane-17 beta-carbothioates and -17 beta-carboselenoates” (1994)

Experiments:
Type in all cases: functional
Homo sapiens = species on record: Homo sapiens; assay: Tested for human vasoconstrictor activity relative to fluocinolone acetonide (100)
Mus musculus [1] = assay: Systemic corticosteroid activity after topical application relative to fluocinolone acetonide in mice.
Outline: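 Mice (25–30 g), nine groups of 10, given topical steroid in acetone daily for seven consecutive days; reference fluocinolone acetonide daily doses 0.47, 1.9, 7.5 and 30 µg; vehicle controls. Day after last dose, Et₂O vapor stress 1 min, re-anaesthetised with Et₂O; blood of two mice pooled; plasma corticosterone read fluorimetrically; potency from log daily dose vs corticosterone.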

Mus musculus [2] = assay: Topical anti-inflammatory activity relative to fluocinolone acetonide in mice.
Outline: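 Croton oil ear test in mice (22–28 g), nine groups of 10; steroid dissolved in croton oil (2 vol)/EtOH (20)/Et₂O (78), 0.02 mL to inner aspect of both ears; reference doses 0.015, 0.06, 0.25, 1 µg; untreated-oil controls; ears weighed after 6 h; potency from log dose vs ear weight.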

Rattus norvegicus [3] = assay: Systemic corticosteroid activity after topical application relative to fluocinolone acetonide in rats.
Outline: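 Rats (170–200 g), seven groups of six, fur clipped, ca. 2 cm² dorsal area dosed once daily for seven days with steroid in acetone (0.02 mL; reference 0.5, 2, 8 µg). Day after final dose: Et₂O stress 1 min, 20 min later pentobarbitone i.p., cardiac blood; fluorimetric plasma corticosterone or adrenal weights; potency from log daily dose.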

Rattus norvegicus [4] = assay: Topical anti-inflammatory activity relative to fluocinolone acetonide in rats.
Outline: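 Modified Tonelli croton oil ear test: rats (54–70 g), 7 groups of 10; graded steroid doses in croton oil (5 vol)/EtOH (20)/Et₂O (75), 0.04 mL to inner aspect of both ears (reference 0.06, 0.25, 1 µg); control gets unmedicated oil. After 6 h, CO₂ kill, ears weighed separately; relative potency by ANOVA on log dose and ear weight.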

For `C=C1CC2C3C[C@H](F)C4=CC(=O)C=C[C@]4(C)[C@@]3(F)[C@@H](O)C[C@]2(C)[C@@]1(OC(=O)CC)C(=O)SCF` (stereo partly specified), which Activity (Homo sapiens) is on record?
The Activity was 1048.

What about the Activity (Mus musculus [1]) of the same molecule?
The Activity was >100.

What about the Activity (Mus musculus [2]) of the same molecule?
Its Activity is 197.

Which Activity (Homo sapiens) does the source give for `CC(=O)O[C@]1(C(=O)SCCl)[C@@H](C)CC2C3CCC4=CC(=O)C=C[C@]4(C)[C@@]3(F)[C@@H](O)C[C@@]21C` (stereo partly specified) here?
Its Activity is 544.

What about the Activity (Mus musculus [1]) of the same molecule?
Its Activity is 14.7.

And the Activity (Mus musculus [2])?
The Activity was 59.

And the Activity (Rattus norvegicus [3])?
Its Activity is 0.5.

And the Activity (Rattus norvegicus [4])?
The Activity was 24.

For `CCC(=O)O[C@]1(C(=O)SCF)[C@H](C)CC2C3CCC4=CC(=O)C=C[C@]4(C)[C@@]3(F)[C@@H](O)C[C@@]21C` (stereo partly specified), which Activity (Homo sapiens) is on record?
The Activity was 653.

Which results are given for `CCC(=O)O[C@]1(C(=O)SCF)CCC2C3C[C@H](F)C4=CC(=O)C=C[C@]4(C)[C@H]3[C@@H](O)C[C@@]21C` (stereo partly specified)?
Activity (Homo sapiens): 697; Activity (Mus musculus [1]): >200; Activity (Mus musculus [2]): 56; Activity (Rattus norvegicus [4]): 97

Which results are given for `CCC(=O)O[C@]1(C(=O)SCF)[C@@H](C)CC2C3CCC4=CC(=O)C=C[C@]4(C)[C@H]3[C@@H](O)C[C@@]21C` (stereo partly specified)?
Activity (Homo sapiens): 800; Activity (Mus musculus [2]): 50; Activity (Rattus norvegicus [3]): 5.1; Activity (Rattus norvegicus [4]): 44

`CCCC(=O)O[C@]1(C(=O)SCCl)[C@@H](C)CC2C3CCC4=CC(=O)C=C[C@]4(C)[C@@]3(F)[C@@H](O)C[C@@]21C` (stereo partly specified) was tested. Which Activity (Homo sapiens) did it give?
Its Activity is 143.

For `C=C1CC2C3CCC4=CC(=O)C=C[C@]4(C)[C@@]3(F)[C@@H](O)C[C@]2(C)[C@@]1(OC(=O)CC)C(=O)[Se]CCl` (stereo partly specified), which Activity (Homo sapiens) is on record?
The Activity was 200.

And the Activity (Mus musculus [1])?
The Activity was 2.

And the Activity (Mus musculus [2])?
The Activity was 40.

And the Activity (Rattus norvegicus [4])?
The Activity was 16.

Which Activity (Homo sapiens) does the source give for `CC(=O)O[C@]1(C(=O)SCF)[C@@H](C)CC2C3CCC4=CC(=O)C=C[C@]4(C)[C@@]3(F)[C@@H](O)C[C@@]21C` (stereo partly specified) here?
Its Activity is 1388.

And the Activity (Mus musculus [2])?
The Activity was 67.

What about the Activity (Rattus norvegicus [3]) of the same molecule?
Its Activity is 13.5.

And the Activity (Rattus norvegicus [4])?
The Activity was 40.

With `CCC(=O)O[C@]1(C(=O)SCF)CCC2C3CCC4=CC(=O)C=C[C@]4(C)[C@@]3(F)[C@@H](O)C[C@@]21C` (stereo partly specified) as the molecule, how does the Activity (Homo sapiens) read?
The Activity was 1984.

What about the Activity (Mus musculus [1]) of the same molecule?
The Activity was 149.

And the Activity (Mus musculus [2])?
Its Activity is 63.

What about the Activity (Rattus norvegicus [3]) of the same molecule?
Its Activity is 1.5.

And the Activity (Rattus norvegicus [4])?
The Activity was 39.

Which results are given for `C=C1CC2C3CCC4=CC(=O)C=C[C@]4(C)[C@@]3(F)[C@@H](O)C[C@]2(C)[C@@]1(OC(=O)CC)C(=O)[Se]C` (stereo partly specified)?
Activity (Homo sapiens): 187; Activity (Mus musculus [2]): 27; Activity (Rattus norvegicus [3]): <0.2; Activity (Rattus norvegicus [4]): 19

With `CCC(=O)O[C@]1(C(=O)SCBr)[C@@H](C)CC2C3CCC4=CC(=O)C=C[C@]4(C)[C@@]3(F)[C@@H](O)C[C@@]21C` (stereo partly specified) as the molecule, how does the Activity (Homo sapiens) read?
Its Activity is 254.

What does the source list for `CCC(=O)O[C@]1(C(=O)SCCl)[C@@H](C)CC2C3CCC4=CC(=O)C=C[C@]4(C)[C@@]3(F)[C@@H](O)C[C@@]21C` (stereo partly specified)?
Activity (Homo sapiens): 1469; Activity (Mus musculus [1]): 44; Activity (Mus musculus [2]): 41; Activity (Rattus norvegicus [3]): 0.9; Activity (Rattus norvegicus [4]): 36

Which results are given for `CCC(=O)O[C@]1(C(=O)SCF)[C@H](C)C[C@H]2[C@@H]3C[C@H](F)C4=CC(=O)C=C[C@]4(C)[C@@]3(F)[C@@H](O)C[C@@]21C` [FLUTICASONE PROPIONATE]?
Activity (Homo sapiens): 945; Activity (Mus musculus [1]): 1; Activity (Mus musculus [2]): 113; Activity (Rattus norvegicus [3]): 1.5; Activity (Rattus norvegicus [4]): 85

Which Activity (Homo sapiens) does the source give for `C=C1CC2C3C[C@H](F)C4=CC(=O)C=C[C@]4(C)[C@@]3(F)[C@@H](O)C[C@]2(C)[C@@]1(OC(=O)CC)C(=O)SCCl` (stereo partly specified) here?
The Activity was 170.

What about the Activity (Mus musculus [1]) of the same molecule?
Its Activity is >100.

And the Activity (Mus musculus [2])?
Its Activity is 108.

For `CCC(=O)O[C@]1(C(=O)SCF)[C@@H](C)CC2C3CCC4=CC(=O)C=C[C@]4(C)[C@@]3(F)[C@@H](O)C[C@@]21C` (stereo partly specified), which Activity (Homo sapiens) is on record?
The Activity was 1262.

And the Activity (Mus musculus [1])?
The Activity was 450.

And the Activity (Mus musculus [2])?
The Activity was 89.

And the Activity (Rattus norvegicus [3])?
The Activity was 13.

And the Activity (Rattus norvegicus [4])?
Its Activity is 39.

Which Activity (Homo sapiens) does the source give for `C=C1CC2C3CCC4=CC(=O)C=C[C@]4(C)[C@@]3(F)[C@@H](O)C[C@]2(C)[C@@]1(OC(=O)CC)C(=O)SCCl` (stereo partly specified) here?
The Activity was 365.

What about the Activity (Mus musculus [1]) of the same molecule?
Its Activity is 2.

And the Activity (Mus musculus [2])?
Its Activity is 42.

And the Activity (Rattus norvegicus [3])?
The Activity was 0.8.

And the Activity (Rattus norvegicus [4])?
Its Activity is 12.

With `CCCC(=O)O[C@]1(C(=O)SCF)[C@H](C)CC2C3C[C@H](F)C4=CC(=O)C=C[C@]4(C)[C@@]3(F)[C@@H](O)C[C@@]21C` (stereo partly specified) as the molecule, how does the Activity (Homo sapiens) read?
Its Activity is 299.

And the Activity (Mus musculus [1])?
The Activity was 0.7.

And the Activity (Mus musculus [2])?
The Activity was 55.

What about the Activity (Rattus norvegicus [4]) of the same molecule?
The Activity was 55.

How did the Activity (Homo sapiens) turn out when `CC1(C)O[C@@H]2C[C@H]3[C@@H]4C[C@H](F)C5=CC(=O)C=C[C@]5(C)[C@@]4(F)[C@@H](O)C[C@]3(C)[C@]2(C(=O)CO)O1` [FLUOCINOLONE ACETONIDE] was run?
Its Activity is 100.

What about the Activity (Mus musculus [1]) of the same molecule?
The Activity was 100.

What about the Activity (Mus musculus [2]) of the same molecule?
The Activity was 100.

And the Activity (Rattus norvegicus [3])?
Its Activity is 100.

What about the Activity (Rattus norvegicus [4]) of the same molecule?
The Activity was 100.

How did the Activity (Homo sapiens) turn out when `CCC(=O)O[C@]1(C(=O)SCCl)CCC2C3CCC4=CC(=O)C=C[C@]4(C)[C@@]3(F)[C@@H](O)C[C@@]21C` (stereo partly specified) was run?
The Activity was 916.

What about the Activity (Mus musculus [1]) of the same molecule?
The Activity was 100.

What about the Activity (Mus musculus [2]) of the same molecule?
Its Activity is 20.

Which results are given for `C=C1CC2C3CCC4=CC(=O)C=C[C@]4(C)[C@@]3(F)[C@@H](O)C[C@]2(C)[C@@]1(OC(=O)CC)C(=O)SCF` (stereo partly specified)?
Activity (Homo sapiens): 1497; Activity (Mus musculus [1]): 44; Activity (Mus musculus [2]): 41; Activity (Rattus norvegicus [3]): 2.5; Activity (Rattus norvegicus [4]): 20

How did the Activity (Homo sapiens) turn out when `CCC(=O)O[C@]1(C(=O)SCI)[C@@H](C)CC2C3CCC4=CC(=O)C=C[C@]4(C)[C@@]3(F)[C@@H](O)C[C@@]21C` (stereo partly specified) was run?
Its Activity is 41.

How did the Activity (Homo sapiens) turn out when `CCC(=O)O[C@]1(C(=O)SCCl)[C@H](C)CC2C3C[C@H](F)C4=CC(=O)C=C[C@]4(C)[C@@]3(F)[C@@H](O)C[C@@]21C` (stereo partly specified) was run?
The Activity was 124.

What about the Activity (Mus musculus [1]) of the same molecule?
Its Activity is 0.04.

What about the Activity (Mus musculus [2]) of the same molecule?
Its Activity is 56.

And the Activity (Rattus norvegicus [3])?
Its Activity is <0.02.

And the Activity (Rattus norvegicus [4])?
Its Activity is 29.

What does the source list for `CC(=O)O[C@]1(C(=O)SCF)[C@H](C)CC2C3C[C@H](F)C4=CC(=O)C=C[C@]4(C)[C@@]3(F)[C@@H](O)C[C@@]21C` (stereo partly specified)?
Activity (Homo sapiens): 392; Activity (Mus musculus [1]): 2.9; Activity (Mus musculus [2]): 76; Activity (Rattus norvegicus [3]): 3; Activity (Rattus norvegicus [4]): 88

Which results are given for `CCC(=O)O[C@]1(C(=O)SCCl)[C@@H](C)CC2C3CCC4=CC(=O)C=C[C@]4(C)[C@H]3[C@@H](O)C[C@@]21C` (stereo partly specified)?
Activity (Homo sapiens): 295; Activity (Mus musculus [2]): 27; Activity (Rattus norvegicus [3]): 1.4; Activity (Rattus norvegicus [4]): 29
